Reference: ChEMBL document CHEMBL4622983, “Structure-Activity Relationship Studies of α-Ketoamides as Inhibitors of the Phospholipase A and Acyltransferase Enzyme Family” (J Med Chem, 2020)

Key:
Assay type in all cases: cell-free, HEK-293T
[1] = target: T1, Phospholipase A and acyltransferase 2 (Homo sapiens, UniProt Q9NWW9); experiment: Inhibition of full-length C-terminal FLAG-tagged human PLAAT2 expressed in HEK293T cell lysate preincubated for 30 mins followed by MB064 addition and measured after 20 mins by SDS-PAGE based ABPP analysis
T1 sequence (Q9NWW9 whole entry): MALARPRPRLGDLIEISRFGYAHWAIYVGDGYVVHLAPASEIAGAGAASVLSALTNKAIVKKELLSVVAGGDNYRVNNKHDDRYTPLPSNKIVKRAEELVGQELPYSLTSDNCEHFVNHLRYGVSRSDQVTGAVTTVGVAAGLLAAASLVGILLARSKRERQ
Procedure, shortened: (§1)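 Dose–response competitive ABPP on cytosol only, from HEK293T overexpressing FLAG-tagged PLAAT. Inhibitor 30 min rt, then MB064 20 min rt. PLAAT2 0.25 μg/μL with 250 nM probe; PLAAT3 0.5 μg/μL with 250 nM; PLAAT4 and PLAAT5 1 μg/μL with 500 nM. Fluorescence normalized to Coomassie. IC50 from curves, reported as pIC50 ± SEM, n = 3.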

[2] = target: T2, Phospholipase A and acyltransferase 3 (Homo sapiens, UniProt P53816); experiment: Inhibition of full-length C-terminal FLAG-tagged human PLAAT3 expressed in HEK293T cell lysate preincubated for 30 mins followed by MB064 addition and measured after 20 mins by SDS-PAGE based ABPP analysis; conditions: for pIC50: hek-293t; procedure, shortened: as §1
T2 sequence (P53816 whole entry): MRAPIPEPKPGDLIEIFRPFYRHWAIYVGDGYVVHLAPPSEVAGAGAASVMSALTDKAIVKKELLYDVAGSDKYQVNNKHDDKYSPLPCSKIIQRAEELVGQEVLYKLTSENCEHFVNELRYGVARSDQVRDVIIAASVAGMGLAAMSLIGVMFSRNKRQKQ

[3] = target: T3, Phospholipase A and acyltransferase 4 (Homo sapiens, UniProt Q9UL19); experiment: Inhibition of full-length C-terminal FLAG-tagged human PLAAT4 expressed in HEK293T cell lysate preincubated for 30 mins followed by MB064 addition and measured after 20 mins by SDS-PAGE based ABPP analysis; procedure, shortened: as §1
T3 sequence (Q9UL19 whole entry): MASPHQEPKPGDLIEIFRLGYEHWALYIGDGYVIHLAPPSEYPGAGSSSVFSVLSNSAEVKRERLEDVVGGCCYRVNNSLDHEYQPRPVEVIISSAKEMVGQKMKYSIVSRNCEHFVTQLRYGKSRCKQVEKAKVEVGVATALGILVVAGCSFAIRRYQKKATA

[4] = target: T4, Phospholipase A and acyltransferase 5 (Homo sapiens, UniProt Q96KN8); experiment: Inhibition of full-length C-terminal FLAG-tagged human PLAAT5 expressed in HEK293T cell lysate preincubated for 30 mins followed by MB064 addition and measured after 20 mins by SDS-PAGE based ABPP analysis; procedure, shortened: as §1
T4 sequence (Q96KN8 whole entry): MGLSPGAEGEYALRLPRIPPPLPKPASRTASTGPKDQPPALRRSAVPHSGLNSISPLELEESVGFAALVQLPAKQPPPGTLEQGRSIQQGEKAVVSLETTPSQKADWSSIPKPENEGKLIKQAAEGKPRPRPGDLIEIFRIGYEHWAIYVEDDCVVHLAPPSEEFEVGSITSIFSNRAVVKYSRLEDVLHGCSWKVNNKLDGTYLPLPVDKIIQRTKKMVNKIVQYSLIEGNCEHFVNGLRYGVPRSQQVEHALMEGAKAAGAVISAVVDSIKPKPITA

| Structure (SMILES) | IC50 [1] [µM] | IC50 [2] [µM] | IC50 [3] [µM] | IC50 [4] [µM] | pIC50 [2] |
| --- | --- | --- | --- | --- | --- |
| O=C(NCCc1ccccc1)C(=O)c1ccc(Cl)cc1 | > 10 | > 10 | > 10 | > 10 |  |
| O=C(/C=C/c1cccc(Br)c1)C(=O)NCCc1ccccc1 | > 10 | > 10 | 7.94 | 3.16 |  |
| O=C(CCc1ccccc1)C(F)(F)C(=O)NCCc1ccccc1 | > 10 | > 10 | > 10 | > 10 |  |
| CN1CCN(C(=O)C(=O)CCc2ccc(Cl)cc2)CC1 | > 10 | > 10 | > 10 | > 10 |  |
| O=C(CCc1ccc(Cl)cc1)C(=O)N1CCCCC1 | > 10 | > 10 | > 10 | > 10 |  |
| O=C(CCc1ccc(Cl)cc1)C(=O)N1CCC[C@H]1Cc1ccccc1 | > 10 | > 10 | > 10 | > 10 |  |
| O=C(NCc1ccccc1)C(F)(F)C(O)CCc1ccccc1 (stereo not drawn) | > 10 | > 10 | > 10 | > 10 |  |
| CCNC(=O)C(=O)CCc1ccc(Cl)cc1 | 2.51 | 7.94 | 3.98 | 1 |  |
| CN(C)C(=O)C(=O)CCc1ccc(Cl)cc1 | > 10 | > 10 | > 10 | > 10 |  |
| COc1ccc(CCNC(=O)C(=O)CCCc2ccccc2)cc1OC | 5.01 | 1 | 6.31 | 0.316 |  |
| O=C(CCc1ccc(Cl)cc1)C(=O)N1CCCC1 | > 10 | > 10 | > 10 | > 10 |  |
| O=C(CCc1ccccc1)[C@H](F)C(=O)NCc1ccccc1 | > 10 | > 10 | > 10 | > 10 |  |
| O=C(CCc1ccccc1)C(F)(F)C(=O)NCc1ccccc1 | > 10 | > 10 | > 10 | > 10 |  |
| O=C(CCc1ccc(Cl)cc1)C(=O)N1CCCC[C@H]1c1ccccc1 | > 10 | > 10 | > 10 | > 10 |  |
| CCOC(=O)C(F)(F)C(O)CCc1ccccc1 (stereo not drawn) | > 10 | > 10 | > 10 | > 10 |  |
| O=C(CCc1ccc(Cl)cc1)C(=O)N1CCOCC1 | > 10 | > 10 | > 10 | > 10 |  |

| Structure (SMILES) | IC50 [1] [µM] | IC50 [2] [µM] | IC50 [3] [µM] | IC50 [4] [µM] | pIC50 [2] |
| --- | --- | --- | --- | --- | --- |
| CCN(CCc1ccccc1)C(=O)C(=O)CCc1ccc(Cl)cc1 | > 10 | > 10 | > 10 | > 10 |  |
| O=C(CCc1ccccc1Cl)C(=O)NCCc1ccccc1 | 1.26 | 2 | 2.51 | 1.58 |  |
| O=C(CCc1ccc(Cl)cc1)C(=O)NCCc1ccccc1 |  |  |  |  | 6 |
| CN(CCc1ccccc1)C(=O)C(=O)CCc1ccc(Cl)cc1 | > 10 | > 10 | > 10 | > 10 |  |
| O=C(/C=C/c1ccccc1)C(=O)NCCc1ccccc1 | 7.94 | 1.58 | 10 | 6.31 |  |
| O=C(/C=C/c1ccc(Br)cc1)C(=O)NCCc1ccccc1 | 5.01 | 2.51 | 6.31 | 0.631 |  |
| O=C(CCc1ccc(F)cc1)C(=O)NCCc1ccccc1 | 7.94 | 5.01 | 10 | 1.58 |  |
| O=C(CCc1ccccc1)CC(=O)NCc1ccccc1 | > 10 | > 10 | > 10 | > 10 |  |
| O=C(NCCc1ccccc1)C(=O)c1ccccc1 | > 10 | > 10 | > 10 | > 10 |  |
| CC(=O)C(=O)NCCc1ccccc1 | > 10 | > 10 | > 10 | > 10 |  |
| O=C(CCc1ccccc1)C(=O)NCCc1ccccc1 | > 10 | > 10 | 3.16 | 1 |  |
| COCCN(CCOC)C(=O)C(=O)CCc1ccc(Cl)cc1 | > 10 | > 10 | > 10 | > 10 |  |
| O=C(CCc1ccc(Cl)cc1)C(=O)N1CC[C@@H](c2ccccc2)C1 | > 10 | > 10 | > 10 | > 10 |  |
| O=C(CCc1ccc(C(F)(F)F)cc1)C(=O)NCCc1ccccc1 | 2 | 7.94 | 2.51 | 0.316 |  |
| COc1ccc(/C=C/C(=O)C(=O)NCCc2ccccc2)cc1 | 1.58 | 5.01 | 2.51 | 1 |  |
| O=C(CCc1ccc(Cl)cc1)C(=O)NCc1ccccc1 | 2.51 | 1.58 | 2.51 | 0.251 |  |

The remaining lines, values ahead:

| IC50 [1] [µM] | IC50 [2] [µM] | IC50 [3] [µM] | IC50 [4] [µM] | pIC50 [2] | Structure (SMILES) |
| --- | --- | --- | --- | --- | --- |
| 3.16 | 3.16 | 1.26 | 1.26 |  | COc1ccc(CCC(=O)C(=O)NCCc2ccccc2)cc1 |
| 2 | 2 | 1.26 | 0.251 |  | O=C(CCCc1ccccc1)C(=O)NCCc1ccc(Oc2ncccn2)cc1 |
| 1.58 | 2.51 | 2.51 | 0.631 |  | O=C(/C=C/c1ccc(Cl)cc1)C(=O)NCCc1ccccc1 |
| 0.251 | 0.158 | 0.2 | 0.01 |  | O=C(CCCc1ccccc1)C(=O)NCCc1ccc(Br)cc1 |
| 1.26 | 1.58 | 2.51 | 0.158 |  | O=C(CCCc1ccccc1)C(=O)NCCc1ccc(O)cc1 |
| 6.31 | 1.26 | 2.51 | 0.794 |  | O=C(CCCc1ccccc1)C(=O)NCCc1ccccc1Cl |
|  |  | 0.631 | 0.0316 | 7 | O=C(CCCc1ccccc1)C(=O)NCCc1ccc(Oc2ccc(C(F)(F)F)cn2)cc1 |
| 0.501 | 0.251 | 0.631 | 0.0631 |  | O=C(CCCc1ccccc1)C(=O)NCCc1ccc(Oc2cnccn2)cc1 |
| 0.631 | 1 | 1.58 | 0.2 |  | O=C(CCc1ccc(Cl)cc1)C(=O)NCCCCc1ccccc1 |
| 1.26 | 0.251 | 0.794 | 0.0631 |  | O=C(CCCc1ccccc1)C(=O)NCCc1ccc(Cl)cc1Cl |
| 2 | 0.1 | 1 | 0.1 |  | O=C(CCc1ccc(Cl)c(Cl)c1)C(=O)NCCc1ccccc1 |
| 2.51 | 3.16 | 2.51 | 1 |  | O=C(/C=C/c1cccc(-c2ccccc2)c1)C(=O)NCCc1ccccc1 |
| 3.16 | 1 | 1.58 | 0.158 |  | O=C(CCCCc1ccccc1)C(=O)NCCc1ccccc1 |
| 1.58 | 0.794 | 1.58 | 0.0794 |  | COc1ccc(CCNC(=O)C(=O)CCCc2ccccc2)cc1 |
| 5.01 | 2 | 1.58 | 2.51 |  | Cc1ccc(CCC(=O)C(=O)NCCc2ccccc2)cc1 |
| 0.794 | 0.2 | 1 | 0.0501 |  | O=C(CCCc1ccccc1)C(=O)NCCc1cccc(Cl)c1 |
| 0.2 | 0.158 | 0.0794 | 0.0794 |  | O=C(CCCc1ccccc1)C(=O)NCCc1ccc(Oc2ccc(C(F)(F)F)nc2)cc1 |
| 2.51 | 1.58 | 1.26 | 1.26 |  | O=C(CCc1cccc(Cl)c1)C(=O)NCCc1ccccc1 |
| 2 | 0.126 | 1.26 | 0.0398 |  | Cc1ccc(CCNC(=O)C(=O)CCCc2ccccc2)cc1 |
| 0.631 | 0.251 | 0.2 | 0.0794 |  | O=C(CCCc1ccccc1)C(=O)NCCc1ccc(Oc2ccnc(Cl)n2)cc1 |
| 0.501 | 0.398 | 0.631 | 0.1 |  | O=C(CCCc1ccccc1)C(=O)NCCc1ccccc1 |
